# From PMC3752840 (Journal of the American Chemical Society, 2013)
# “And” between values parts separate entries of the source, which are not always exact repeats. Equal values may be shown once. Square brackets hold non-standard residues; d marks the D form. Peptide text beside a SMILES is read from it. * marks the point of attachment. Heptanoyl = CCCCCCC(=O)*; Octanoyl = CCCCCCCC(=O)*
# Assays:
# papain = target: T1, papain (Carica papaya, UniProt P00784); assay: biochemical
# T1 sequence (P00784 134-345): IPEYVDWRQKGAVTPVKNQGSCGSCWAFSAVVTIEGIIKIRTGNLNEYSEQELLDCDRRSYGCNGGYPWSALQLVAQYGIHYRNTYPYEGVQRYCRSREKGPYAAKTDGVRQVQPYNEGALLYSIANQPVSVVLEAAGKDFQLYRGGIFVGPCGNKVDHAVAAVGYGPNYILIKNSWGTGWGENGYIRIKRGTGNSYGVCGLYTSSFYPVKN
# human calpain-I = target: T2, human calpain-I (Homo sapiens, UniProt P07384); assay: Calpain IC50, Suc-LLVY-AMC fluorescence assay; type: biochemical
# T2 sequence (P07384 1-714): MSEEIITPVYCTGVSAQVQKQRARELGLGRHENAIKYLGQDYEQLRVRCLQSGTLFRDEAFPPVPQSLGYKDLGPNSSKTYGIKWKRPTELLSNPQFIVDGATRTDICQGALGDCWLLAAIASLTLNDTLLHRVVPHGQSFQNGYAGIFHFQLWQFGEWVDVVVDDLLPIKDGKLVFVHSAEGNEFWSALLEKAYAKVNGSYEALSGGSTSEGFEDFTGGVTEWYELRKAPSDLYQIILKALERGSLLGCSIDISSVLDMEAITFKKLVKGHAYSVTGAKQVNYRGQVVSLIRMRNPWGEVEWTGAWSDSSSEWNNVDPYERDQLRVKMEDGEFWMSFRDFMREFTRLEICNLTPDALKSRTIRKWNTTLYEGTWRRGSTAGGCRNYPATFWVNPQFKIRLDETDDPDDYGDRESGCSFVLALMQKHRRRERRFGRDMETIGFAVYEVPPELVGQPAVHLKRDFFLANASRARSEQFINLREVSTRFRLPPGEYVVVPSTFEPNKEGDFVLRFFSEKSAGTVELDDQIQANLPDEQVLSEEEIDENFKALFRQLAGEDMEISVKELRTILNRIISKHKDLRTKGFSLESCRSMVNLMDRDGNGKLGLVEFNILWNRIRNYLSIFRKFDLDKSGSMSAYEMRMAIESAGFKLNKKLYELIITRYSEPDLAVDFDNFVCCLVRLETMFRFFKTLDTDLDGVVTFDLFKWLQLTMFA
# T2 sequence (P04632 1-268 partner): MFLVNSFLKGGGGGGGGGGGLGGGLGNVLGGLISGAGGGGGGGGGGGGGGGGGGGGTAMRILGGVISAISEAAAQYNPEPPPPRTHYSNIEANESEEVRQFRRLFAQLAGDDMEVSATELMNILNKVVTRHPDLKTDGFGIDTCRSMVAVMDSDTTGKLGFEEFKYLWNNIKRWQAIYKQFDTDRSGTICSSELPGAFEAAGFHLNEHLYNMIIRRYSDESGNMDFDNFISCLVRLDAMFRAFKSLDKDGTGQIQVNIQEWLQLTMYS
# [1] = target: human 20S proteasome, chymotrypsin-like activity (Homo sapiens, UniProt P28074); assay: Proteasome inhibition assay, chymotrypsin-like activity; type: biochemical
# In short: (§1)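 Human 20S proteasome (1 nM) in 10 mM Tris-HCl, 0.035% SDS, pH 7.4, preincubated with test compound for 15 min at RT. Fluorogenic substrate then added at 5 µM: Suc-LLVY-AMC for chymotrypsin-like activity, Z-LLE-AMC for caspase-like activity. Fluorescence read at 380/460 nm; IC50 calculated from initial rates.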
# [2] = target: human 20S proteasome, caspase-like activity (Homo sapiens, UniProt P28072); assay: Proteasome inhibition assay, caspase-like activity; type: biochemical
# In short: as §1
# [3] = test system: U-937 histiocytic lymphoma cell line; type: cell-based, human; conditions: 72 h
# [4] = test system: FR4 multiple myeloma cell line; type: cell-based, human; conditions: 72 h
# [5] = test system: MM.M1S multiple myeloma cell line; type: cell-based, human; conditions: 72 h, CellTiter-Glo; compound 3 no inhibition up to 80 µM
# human 20S proteasome = human 20S proteasome (Homo sapiens, UniProt P28072+P28074); assay: Proteasome inhibition assay; type: biochemical; conditions: two proteasome activities, which is which not stated
# [6] = CellTiter-Glo, compound 3 no inhibition up to 80 µM
Compound,IC50 (papain) [µM],IC50 (human calpain-I) [µM],IC50 [1] [µM],IC50 [2] [µM],IC50 [3] [µM],IC50 [4] [µM],IC50 cell line MM.M1S [5],fold higher potency against the proteasome than 1 and 2 (human 20S proteasome),"IC50 cell line U-937 [3, 6]","IC50 cell line FR4 [4, 6]"
CCCCCCCC(=O)N[C@H](C(=O)N[C@@H](CCC(N)=O)C(=O)N[C@H](C(=O)N[C@H](CCC(N)=O)C(=O)N[C@H](C(=O)N[C@H](C=O)Cc1ccccc1)C(C)C)[C@@H](C)CC)[C@@H](C)CC [Compound 1] (Octanoyl-IQI[dQ]VF-aldehyde; N-terminus assumed),0.16 ± 0.04,2.9 ± 0.3,4.9 ± 0.3,2.3 ± 0.2,13 ± 1,–,–,–,–,–
CCCCCCC(=O)N[C@H](C(=O)N[C@@H](CCC(N)=O)C(=O)N[C@H](C(=O)N[C@H](CCC(N)=O)C(=O)N[C@H](C(=O)N[C@H](C=O)Cc1ccccc1)[C@@H](C)CC)[C@@H](C)CC)[C@@H](C)CC [Compound 2] (Heptanoyl-IQI[dQ]IF-aldehyde; N-terminus assumed),0.35 ± 0.03,2.7 ± 0.4,3.3 ± 0.3,2.3 ± 0.7,–,30 ± 10,–,–,–,–
CC[C@H](C)[C@H](N)C(=O)N[C@@H](CCC(N)=O)C(=O)N[C@H](C(=O)N[C@H](CCC(N)=O)C(=O)N[C@H](C(=O)N[C@H](C=O)Cc1ccccc1)C(C)C)[C@@H](C)CC [Compound 3] (H-IQI[dQ]VF-aldehyde),0.07 ± 0.01,1.8 ± 0.3,0.43 ± 0.08,0.33 ± 0.07,–,–,No inhibition,6 fold and 10 fold,No inhibition,No inhibition
